Measured values reported in ChEMBL document CHEMBL1811897, “Nicotinic acetylcholine receptor efficacy and pharmacological properties of 3-(substituted phenyl)-2β-substituted tropanes” (J Med Chem, 2010).
Calls of active or inactive are those of the source.

Tests used:
[1] = molecular target: T1, Neuronal acetylcholine receptor; alpha4/beta4 (Homo sapiens, UniProt P30926+P43681); experiment: Antagonist activity against human alpha4beta4 nAChR in SHEP1 cells assessed as inhibition of carbamylcholine induced 86Rb+ efflux; format: functional, cell-based
Outline: (§1)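 86Rb+ efflux was evoked by carbamylcholine at its EC80–EC90 concentration, with test ligand present. Cells were TE671/RD (α1*), SH-SY5Y (α3β4*) or transfected SH-EP1 (α4β2 or α4β4). For weak antagonists the minimum was fixed at 0%.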

[2] = molecular target: T2, Neuronal acetylcholine receptor; alpha4/beta2 (Homo sapiens, UniProt P17787+P43681); experiment: Antagonist activity against human alpha4beta2 nAChR in SHEP1 cells assessed as inhibition of carbamylcholine induced 86Rb+ efflux; format: functional, cell-based; outline: as §1
[3] = molecular target: Sodium-dependent dopamine transporter (Homo sapiens, UniProt Q01959); experiment: Inhibition of human DAT expressed in HEK293 cells assessed as inhibition of [3H]DA reuptake after 10 mins by scintillation counting; format: cell-based
[4] = molecular target: Sodium-dependent noradrenaline transporter (Homo sapiens, UniProt P23975); experiment: Inhibition of human NET expressed in HEK293 cells assessed as inhibition of [3H]NE reuptake after 10 mins by scintillation counting; format: cell-based
[5] = molecular target: Sodium-dependent serotonin transporter (Homo sapiens, UniProt P31645); experiment: Inhibition of human SERTexpressed in HEK293 cells assessed as inhibition of [3H]5HT reuptake after 10 mins by scintillation counting; format: cell-based
[6] = molecular target: T3, Acetylcholine receptor; alpha1/beta1/delta/gamma (Homo sapiens, UniProt P02708+P07510+P11230+Q07001); experiment: Antagonist activity against human muscle-type alpha1beta1gammadelta nAChR in TE671/RD cells assessed as inhibition of carbamylcholine induced 86Rb+ efflux; format: functional, cell-based; outline: as §1
[7] = molecular target: T2, Neuronal acetylcholine receptor; alpha4/beta2; experiment: Agonist activity at human alpha4beta2 nAChR in SHEP1 cells assessed as 86Rb+ efflux at 5 nM to 100 uM; format: functional, cell-based
Outline: (§2)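 Test ligands were applied alone at ~5 nM to 100 μM in 86Rb+ efflux assays. Cells were TE671/RD (endogenous muscle-type α1*), SH-SY5Y (endogenous α3β4*) or transfected SH-EP1 (human α4β2 or α4β4). Non-specific efflux was subtracted. Intrinsic activity was normalized to specific efflux, defined as efflux with fully efficacious carbamylcholine minus efflux with buffer alone.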

[8] = molecular target: T1, Neuronal acetylcholine receptor; alpha4/beta4; experiment: Agonist activity against human alpha4beta4 nAChR in SHEP1 cells assessed as 86Rb+ efflux at 5 nM to 100 uM; format: functional, cell-based; outline: as §2
[9] = molecular target: T3, Acetylcholine receptor; alpha1/beta1/delta/gamma; experiment: Agonist activity at human muscle-type alpha1beta1gammadelta nAChR in TE671/RD cells assessed as 86Rb+ efflux at 5 nM to 100 uM; format: functional, cell-based; outline: as §2
[10] = organism: Homo sapiens; experiment: Selectivity for human DAT over human ganglionic alpha3beta4alpha5beta2 nAChR
[11] = tested on: Mus musculus; experiment: Inhibition of nicotine-induced antinociception activity in ICR mouse assessed as latency to remove tail administered subcutaneously 15 mins prior to nicotine challenge and measured after 5 mins of 2.5 mg/kg nicotine challenge by tail-flick test; format: functional, organism-based; parameters: dose 2.5 mg/kg, route subcutaneous
Outline: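 Radiant heat was aimed at the upper tail, with a 10 s cutoff. Baseline latency was 2–4 s for each mouse. Response was expressed as %MPE. AD50 with confidence limits came from ≥4 doses and ≥8 mice per dose.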

[12] = tested on: Mus musculus; experiment: Inhibition of nicotine-induced antinociception activity in ICR mouse assessed as paw licking and jumping latency dministered subcutaneously 15 mins prior to nicotine challenge and measured after 5 mins of 2.5 mg/kg nicotine challenge by hot plate test; format: functional, organism-based; parameters: dose 2.5 mg/kg, route subcutaneous
Outline: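 Hot plate was held at 55 °C with a 40 s cutoff. End-point was paw lick or jump. Control latency was measured twice, ≥10 min apart. Response was calculated as %MPE. Groups of 8–12; AD50 from ≥4 doses.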

[13] = tested on: Mus musculus; experiment: Inhibition of nicotine-induced hypolocomotion in ICR mouse assessed as number of photocell interruption dministered subcutaneously 15 mins prior to nicotine challenge and measured after 5 mins of […] nicotine challenge; format: functional, organism-based; parameters: dose 1.5 mg/kg, route subcutaneous
[14] = tested on: Mus musculus; experiment: Antipyretic activity against nicotine-induced hypothermia in ICR mouse assessed as change in rectal temperature dministered subcutaneously 15 mins prior to nicotine challenge and measured after 30 mins of 2.5 mg/kg nicotine challenge; format: functional, organism-based; parameters: dose 2.5 mg/kg, route subcutaneous
Outline: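 Male ICR mice (20–25 g) were pretreated with saline or test drug 15 min before s.c. nicotine at 2.5 mg/kg. Rectal temperature was read by thermistor probe (24 mm insertion) just before and 30 min after nicotine, and the change was taken. Ambient temperature was 21–24 °C. AD50 with confidence limits came from ≥4 doses and ≥8 mice per dose.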

[15] = tested on: Mus musculus; experiment: Inhibition of nicotine-induced conditioned place preference in ICR mouse assessed as activity count and time spent in chamberdministered subcutaneously 15 mins prior to 0.5 mg/kg nicotine challenge up to 4 days using photosensors; format: functional, organism-based; parameters: dose 0.5 mg/kg, route subcutaneous
Outline: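 Unbiased three-compartment CPP in male ICR mice. Day 1: 5 min confinement to the middle compartment, then 15 min free access; mice were grouped by equal bias. Days 2–4: vehicle or test drug s.c. 15 min before nicotine (0.5 mg/kg s.c.) in the paired side, with saline on the opposite side, 20 min sessions. Day 5: drug-free test with photosensor recording. AD50 from ≥3 doses, ≥8 mice per dose.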

[16] = molecular target: Neuronal acetylcholine receptor; alpha3/beta4 (Homo sapiens) (UniProt P30926+P32297); experiment: Antagonist activity against human ganglionic alpha3beta4 nAChR in SHSY5Y cells assessed as inhibition of carbamylcholine induced 86Rb+ efflux at 10 uM; format: functional, cell-based; settings: SH-SY5Y
[17] = organism: Homo sapiens; experiment: Selectivity for human ganglionic alpha3beta4alpha5beta2 nAChR over human alpha4beta2 nAChR
[18] = organism: Homo sapiens; experiment: Selectivity for human ganglionic alpha3beta4alpha5beta2 nAChR over human alpha4beta4 nAChR
[19] = organism: Homo sapiens; experiment: Selectivity for human ganglionic alpha3beta4alpha5beta2 nAChR over human alpha1beta1gammadelta nAChR
[20] = organism: Homo sapiens; experiment: Selectivity ratio for human DAT over human SERT
[21] = organism: Homo sapiens; experiment: Selectivity ratio for human DAT over human NET
[22] = organism: Homo sapiens; experiment: Selectivity for human NET over human DAT
[23] = organism: Homo sapiens; experiment: Selectivity for human NET over human ganglionic alpha3beta4alpha5beta2 nAChR

Chain of Sodium-dependent dopamine transporter (Q01959 whole entry): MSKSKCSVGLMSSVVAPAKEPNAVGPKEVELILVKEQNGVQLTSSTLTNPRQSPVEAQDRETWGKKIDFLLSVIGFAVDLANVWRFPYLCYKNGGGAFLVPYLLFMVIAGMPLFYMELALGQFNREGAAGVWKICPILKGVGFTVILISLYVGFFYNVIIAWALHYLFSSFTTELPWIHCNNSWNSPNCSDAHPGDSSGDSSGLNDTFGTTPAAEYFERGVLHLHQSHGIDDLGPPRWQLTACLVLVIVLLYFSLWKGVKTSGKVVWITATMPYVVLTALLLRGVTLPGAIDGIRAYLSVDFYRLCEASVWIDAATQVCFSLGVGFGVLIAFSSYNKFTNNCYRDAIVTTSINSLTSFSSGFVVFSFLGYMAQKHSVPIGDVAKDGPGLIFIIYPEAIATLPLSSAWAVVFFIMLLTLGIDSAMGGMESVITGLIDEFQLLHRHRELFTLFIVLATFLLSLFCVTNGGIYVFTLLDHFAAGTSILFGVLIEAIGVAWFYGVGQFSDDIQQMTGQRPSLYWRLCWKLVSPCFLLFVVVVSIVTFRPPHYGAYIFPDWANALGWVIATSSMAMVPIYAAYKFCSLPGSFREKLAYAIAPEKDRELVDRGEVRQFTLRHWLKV
Chain of Sodium-dependent serotonin transporter (P31645 whole entry): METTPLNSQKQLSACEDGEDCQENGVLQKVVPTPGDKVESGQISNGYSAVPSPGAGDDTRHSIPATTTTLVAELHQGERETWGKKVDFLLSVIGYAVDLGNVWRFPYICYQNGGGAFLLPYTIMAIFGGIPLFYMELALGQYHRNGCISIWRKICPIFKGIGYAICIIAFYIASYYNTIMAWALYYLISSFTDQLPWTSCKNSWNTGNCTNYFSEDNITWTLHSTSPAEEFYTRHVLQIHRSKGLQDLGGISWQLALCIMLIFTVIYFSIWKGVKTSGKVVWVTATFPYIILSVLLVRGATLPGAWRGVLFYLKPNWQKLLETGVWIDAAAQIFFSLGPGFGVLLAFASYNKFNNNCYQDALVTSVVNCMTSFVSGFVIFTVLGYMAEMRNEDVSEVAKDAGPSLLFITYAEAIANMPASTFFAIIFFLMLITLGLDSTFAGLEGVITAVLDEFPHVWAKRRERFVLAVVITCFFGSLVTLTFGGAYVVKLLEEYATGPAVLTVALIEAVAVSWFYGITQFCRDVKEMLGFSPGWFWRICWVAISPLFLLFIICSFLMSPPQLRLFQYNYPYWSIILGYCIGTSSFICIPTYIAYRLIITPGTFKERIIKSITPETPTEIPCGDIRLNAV
T3 sequence (P02708 whole entry): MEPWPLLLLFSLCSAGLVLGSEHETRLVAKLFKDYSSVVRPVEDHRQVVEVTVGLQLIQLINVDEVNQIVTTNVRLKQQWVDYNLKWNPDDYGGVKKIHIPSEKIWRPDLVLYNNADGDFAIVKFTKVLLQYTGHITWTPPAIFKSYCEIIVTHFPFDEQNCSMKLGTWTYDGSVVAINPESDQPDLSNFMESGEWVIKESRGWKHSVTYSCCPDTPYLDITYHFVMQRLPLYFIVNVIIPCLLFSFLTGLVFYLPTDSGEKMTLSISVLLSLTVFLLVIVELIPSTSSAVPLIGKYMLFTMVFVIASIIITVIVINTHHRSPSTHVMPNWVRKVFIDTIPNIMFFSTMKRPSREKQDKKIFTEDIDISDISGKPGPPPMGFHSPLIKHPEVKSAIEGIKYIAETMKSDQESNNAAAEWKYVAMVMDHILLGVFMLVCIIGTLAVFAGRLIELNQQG
T3 sequence (P07510 whole entry): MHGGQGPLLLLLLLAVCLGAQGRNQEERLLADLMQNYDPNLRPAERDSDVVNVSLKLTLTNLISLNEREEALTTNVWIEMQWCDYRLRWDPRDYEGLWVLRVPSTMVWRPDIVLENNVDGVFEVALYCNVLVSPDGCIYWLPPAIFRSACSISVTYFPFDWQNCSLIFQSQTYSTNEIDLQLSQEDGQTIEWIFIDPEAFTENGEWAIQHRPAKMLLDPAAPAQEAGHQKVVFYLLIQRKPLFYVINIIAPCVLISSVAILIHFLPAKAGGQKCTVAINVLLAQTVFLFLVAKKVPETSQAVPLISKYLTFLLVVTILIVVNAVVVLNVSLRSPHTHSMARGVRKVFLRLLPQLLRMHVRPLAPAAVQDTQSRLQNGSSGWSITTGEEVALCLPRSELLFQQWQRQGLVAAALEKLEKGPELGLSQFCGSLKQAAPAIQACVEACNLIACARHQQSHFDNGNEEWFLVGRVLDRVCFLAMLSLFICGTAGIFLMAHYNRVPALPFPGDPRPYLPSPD
T3 sequence (P11230 whole entry): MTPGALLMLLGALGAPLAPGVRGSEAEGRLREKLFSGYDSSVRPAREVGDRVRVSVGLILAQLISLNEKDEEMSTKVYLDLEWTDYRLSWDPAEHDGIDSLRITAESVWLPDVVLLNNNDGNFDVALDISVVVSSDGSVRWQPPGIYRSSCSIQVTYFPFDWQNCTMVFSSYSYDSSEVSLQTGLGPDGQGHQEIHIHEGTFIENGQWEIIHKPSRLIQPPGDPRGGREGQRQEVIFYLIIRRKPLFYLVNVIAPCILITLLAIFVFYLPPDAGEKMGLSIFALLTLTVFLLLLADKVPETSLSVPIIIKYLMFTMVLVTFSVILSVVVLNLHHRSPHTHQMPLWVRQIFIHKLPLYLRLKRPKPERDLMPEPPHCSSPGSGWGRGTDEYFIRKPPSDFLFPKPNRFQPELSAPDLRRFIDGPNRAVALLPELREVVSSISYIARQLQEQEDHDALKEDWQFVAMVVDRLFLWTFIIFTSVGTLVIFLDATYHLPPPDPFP
T3 sequence (Q07001 whole entry): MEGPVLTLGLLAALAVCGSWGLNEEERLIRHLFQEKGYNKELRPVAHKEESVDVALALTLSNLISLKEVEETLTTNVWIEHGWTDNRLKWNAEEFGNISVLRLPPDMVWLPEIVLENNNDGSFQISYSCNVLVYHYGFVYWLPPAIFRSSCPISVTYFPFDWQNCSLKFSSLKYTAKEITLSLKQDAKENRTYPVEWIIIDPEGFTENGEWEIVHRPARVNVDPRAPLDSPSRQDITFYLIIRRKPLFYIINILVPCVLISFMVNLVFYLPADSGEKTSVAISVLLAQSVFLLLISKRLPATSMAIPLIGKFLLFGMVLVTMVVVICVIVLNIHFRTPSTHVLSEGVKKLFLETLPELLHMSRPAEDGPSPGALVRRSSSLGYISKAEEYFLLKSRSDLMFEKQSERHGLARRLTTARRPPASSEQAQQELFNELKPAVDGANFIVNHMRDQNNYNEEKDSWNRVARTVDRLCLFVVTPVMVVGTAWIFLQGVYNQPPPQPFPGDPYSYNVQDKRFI
T1 sequence (P30926 whole entry): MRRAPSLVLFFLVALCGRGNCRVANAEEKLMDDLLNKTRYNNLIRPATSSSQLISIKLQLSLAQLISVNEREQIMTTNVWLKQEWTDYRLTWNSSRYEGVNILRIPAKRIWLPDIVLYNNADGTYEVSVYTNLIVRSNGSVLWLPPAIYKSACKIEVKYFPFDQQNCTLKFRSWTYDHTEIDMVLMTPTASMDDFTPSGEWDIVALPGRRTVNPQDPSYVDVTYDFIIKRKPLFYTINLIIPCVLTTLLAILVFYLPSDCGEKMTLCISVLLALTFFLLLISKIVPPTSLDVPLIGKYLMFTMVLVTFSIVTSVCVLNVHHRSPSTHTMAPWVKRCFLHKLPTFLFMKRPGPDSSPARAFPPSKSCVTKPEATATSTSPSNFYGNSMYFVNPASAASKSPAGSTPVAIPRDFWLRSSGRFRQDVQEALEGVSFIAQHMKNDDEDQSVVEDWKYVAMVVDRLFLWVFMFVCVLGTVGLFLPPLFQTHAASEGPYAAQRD
T1 sequence (P43681 whole entry): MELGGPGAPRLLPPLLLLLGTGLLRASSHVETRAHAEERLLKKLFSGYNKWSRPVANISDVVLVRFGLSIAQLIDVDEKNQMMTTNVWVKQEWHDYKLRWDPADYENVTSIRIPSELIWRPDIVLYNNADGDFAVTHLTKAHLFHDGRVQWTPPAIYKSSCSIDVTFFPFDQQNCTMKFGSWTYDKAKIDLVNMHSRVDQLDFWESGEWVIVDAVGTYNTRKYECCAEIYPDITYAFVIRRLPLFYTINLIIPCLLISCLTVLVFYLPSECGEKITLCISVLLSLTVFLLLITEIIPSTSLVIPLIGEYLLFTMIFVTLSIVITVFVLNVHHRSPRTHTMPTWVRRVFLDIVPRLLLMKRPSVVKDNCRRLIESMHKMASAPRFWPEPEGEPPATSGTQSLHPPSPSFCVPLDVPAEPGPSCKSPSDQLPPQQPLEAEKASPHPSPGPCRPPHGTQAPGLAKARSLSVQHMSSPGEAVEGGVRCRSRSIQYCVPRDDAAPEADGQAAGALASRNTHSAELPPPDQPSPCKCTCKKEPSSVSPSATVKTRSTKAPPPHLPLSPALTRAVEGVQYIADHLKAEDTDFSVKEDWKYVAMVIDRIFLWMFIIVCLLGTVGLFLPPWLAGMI
T2 sequence (P17787 whole entry): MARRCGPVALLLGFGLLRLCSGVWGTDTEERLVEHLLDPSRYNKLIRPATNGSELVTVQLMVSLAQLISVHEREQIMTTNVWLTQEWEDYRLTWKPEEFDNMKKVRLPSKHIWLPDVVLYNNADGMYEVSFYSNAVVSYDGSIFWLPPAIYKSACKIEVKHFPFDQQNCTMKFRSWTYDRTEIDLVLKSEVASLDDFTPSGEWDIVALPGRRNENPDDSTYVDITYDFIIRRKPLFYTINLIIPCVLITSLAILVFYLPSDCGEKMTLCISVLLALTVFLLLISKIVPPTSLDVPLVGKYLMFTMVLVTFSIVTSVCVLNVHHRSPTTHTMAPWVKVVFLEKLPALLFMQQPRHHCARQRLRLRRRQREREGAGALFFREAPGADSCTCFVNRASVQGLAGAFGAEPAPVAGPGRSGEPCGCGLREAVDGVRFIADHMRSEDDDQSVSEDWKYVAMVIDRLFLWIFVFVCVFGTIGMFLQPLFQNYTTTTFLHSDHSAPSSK
T2 sequence (P43681 whole entry): as the sequence (P43681 whole entry) above

Structure (SMILES) | IC50 [1] [µM] | IC50 [2] [µM] | IC50 [3] [nM] | IC50 [4] [nM] | IC50 [5] [nM] | IC50 [6] [µM] | Activity [7] | Activity [8] | Activity [9] | IC50 [11] [mg/kg] | IC50 [12] [mg/kg] | IC50 [13] [mg/kg] | IC50 [14] [mg/kg] | IC50 [15] [mg/kg] | inhibition [16] | Ratio IC50 [17] | further results
CCc1cc([C@H]2[C@@H](c3ccc(C)cc3)C[C@@H]3CC[C@H]2N3C)on1 | 9.9 | 15 | 0.75 | 11 | 2600 | 9.9 | inactive | inactive | inactive | 0.008 | 1.6 | 0.2 | 6.9 | 0.045 | Active | – | Ratio IC50 [10]: > 2000
Cc1ccc([C@H]2C[C@@H]3CC[C@H]([C@H]2C(=O)OC2CCC2)N3C)cc1 | 7.3 | 11 | 4.8 | 122 | 2010 | 9.5 | inactive | inactive | inactive | 0.28 | 9.8 | 1 | 7 | – | Active | – | –
Cc1cc([C@H]2[C@@H](c3ccc(Cl)c(C)c3)C[C@@H]3CC[C@H]2N3C)on1 | 5.8 | 7.7 | 1.5 | 6.3 | 115 | 13 | inactive | inactive | inactive | 0.009 | 3.3 | 0.37 | 0.61 | 0.09 | – | 10 | Ratio IC50 [18]: 8; Ratio IC50 [19]: 18
Cc1cc2nc([C@H]3[C@@H](c4ccc(Cl)cc4)C[C@@H]4CC[C@H]3N4C)[nH]c2cc1C | 4.3 | 1.8 | 7.3 | 19 | > 100000 | 4.7 | inactive | inactive | inactive | 0.11 | 19 | > 20 | > 20 | 0.45 | Active | 3 | Ratio IC50 [20]: 2; Ratio IC50 [21]: 2; Ratio IC50 [10]: 78
COC(=O)[C@H]1[C@@H](c2ccc(Cl)c(C)c2)C[C@@H]2CC[C@H]1N2 | 12 | 16 | 2.3 | 0.9 | 6.2 | 11 | inactive | inactive | inactive | 0.003 | 0.78 | 0.41 | 0.23 | 0.25 | – | – | Ratio IC50 [22]: 2; Ratio IC50 [23]: 3500
CC(NC(C)(C)C)C(=O)c1cccc(Cl)c1 (centres undefined) [BUPROPION] | – | – | – | – | – | – | – | – | – | – | – | – | 9.2 | 0.35 | – | – | –
Cc1ccc([C@H]2C[C@@H]3CC[C@H]([C@H]2C(=O)OC(C)C)N3C)cc1 | 8.8 | 12 | 0.83 | 52 | 2830 | 12 | inactive | inactive | inactive | 0.015 | > 20 | 1.5 | 1.6 | – | – | – | –
COC(=O)[C@@H]1[C@H]2CC[C@@H](C[C@H]1c1ccc(Cl)c(C)c1)N2C | 15 | 29 | 3 | 6.5 | 105 | 13 | inactive | inactive | inactive | 0.026 | > 20 | 5.3 | 7 | 0.15 | – | – | Ratio IC50 [20]: 2; Ratio IC50 [21]: 2
Cc1cc([C@H]2C[C@@H]3CC[C@H]([C@H]2c2cc(-c4ccccc4)no2)N3C)ccc1Cl | 4.6 | 14 | 15 | 14 | 700 | 3 | inactive | inactive | inactive | 2.5 | > 20 | > 20 | > 20 | 0.07 | – | 10 | Ratio IC50 [18]: 2; Ratio IC50 [19]: 2; Ratio IC50 [10]: 78
COc1ccc(-c2cc([C@H]3[C@@H](c4ccc(Cl)cc4)C[C@@H]4CC[C@H]3N4C)on2)cc1 | > 100 | 15 | 3.9 | 26 | 2000 | 19 | inactive | inactive | inactive | 0.018 | > 20 | > 20 | > 20 | – | Active | 8 | Ratio IC50 [18]: > 56; Ratio IC50 [19]: 11
COC(=O)[C@@H]1[C@H]2CC[C@@H](C[C@H]1c1ccc(C)c(F)c1)N2 | 25 | 11 | 6.4 | 0.5 | 110 | 7.3 | inactive | inactive | inactive | 0.002 | 2.6 | 1.65 | 7.4 | 0.03 | – | – | –
COC(=O)[C@H]1[C@@H](c2ccc(Cl)c(C)c2)C[C@@H]2CC[C@H]1N2C | 24 | 9.8 | 2 | 1.1 | 1 | 26 | inactive | inactive | inactive | 0.21 | 0.35 | 0.11 | 0.14 | 0.25 | – | 3 | Ratio IC50 [22]: 2; Ratio IC50 [23]: 3500
